Assay [1] relates to Cricetinae gen. sp. Put plainly: Percent activity in the Hamster tracheal organ culture assay at concentration 10e-10 (M). In kind it is functional, Cricetulus griseus, Trachea. The method in brief: (§1)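 Tracheas taken from vitamin A-deficient hamsters were kept in organ culture and scored for reversal of squamous keratinization of the epithelium. All-trans-retinoic acid was run at the same time as a reference in each separate experiment. ED50 is the molar dose that reverses keratinization in 50% of the retinoid-deficient tracheas.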

The subject of assay [2] is Cricetinae gen. sp. Put plainly: Percent activity in the Hamster tracheal organ culture assay at concentration 10e-11 (M). It is filed as functional, Cricetulus griseus, Trachea. The gist of the method:
as §1

Assay [3] relates to Cricetinae gen. sp. As to the kind of experiment: Percent activity in the Hamster tracheal organ culture assay at concentration 10e-8(M). In kind it is functional, Cricetulus griseus, Trachea. The method in brief: as §1
For assay [4], the system named is Cricetinae gen. sp. Put plainly: Percent activity in the Hamster tracheal organ culture assay at concentration 10e-9 (M). It is filed as functional, Cricetulus griseus, Trachea. The method in brief: as §1
Assay [5] relates to Cricetinae gen. sp. As to the kind of experiment: The dose for reversal of keratinization in epithelium of 50% of retinoid-deficient hamster tracheas in organ culture. In kind it is functional, Cricetulus griseus. Particulars: Trachea, read-out: ED50 (the source's name). The gist of the method:
as §1

Assay [6] deals with Cricetinae gen. sp. Put plainly: Dose for reversal of keratinization in epithelium of 50% of retinoid-deficient hamster tracheas in organ culture. In kind it is functional, Cricetulus griseus. The conditions noted are these: Trachea, read-out: ED50 (the source's name). The method in brief:
as §1

The subject of assay [7] is Cricetinae gen. sp. As to the kind of experiment: Percent activity in the Hamster tracheal organ culture assay at concentration 10e-12 (M). It is filed as functional, Cricetulus griseus, Trachea. The method in brief: as §1
Assay [8] has as its system Cricetinae gen. sp. Put plainly: Dose for reversal of keratinization in epithelium of 50% of retinoid-deficient hamster tracheas in organ culture in experiment D. It is filed as functional, Cricetulus griseus. The conditions noted are these: Trachea, read-out: ED50 (the source's name). The gist of the method:
as §1

Assay [9] concerns Cricetinae gen. sp. As to the kind of experiment: Dose for reversal of keratinization in epithelium of 50% of retinoid-deficient hamster tracheas in organ culture in experiment A. It is filed as functional, Cricetulus griseus. The conditions noted are these: Trachea, read-out: ED50 (the source's name). The method in brief:
as §1

Assay [10] relates to Cricetinae gen. sp. Put plainly: Dose for reversal of keratinization in epithelium of 50% of retinoid-deficient hamster tracheas in organ culture in experiment C. It is filed as functional, Cricetulus griseus. The conditions noted are these: Trachea, read-out: ED50 (the source's name). The gist of the method: as §1
Assay [11] concerns Cricetinae gen. sp. As to the kind of experiment: Percent activity in the Hamster tracheal organ culture assay at concentration 10e-10 (M) in experiment B. It is filed as functional, Cricetulus griseus, Trachea. The method in brief:
as §1

Assay [12] relates to Cricetinae gen. sp. Put plainly: Percent activity in the Hamster tracheal organ culture assay at concentration 10e-10 (M) in experiment C. In kind it is functional, Cricetulus griseus, Trachea. The gist of the method:
as §1

For assay [13], the system named is Cricetinae gen. sp. As to the kind of experiment: Percent activity in the Hamster tracheal organ culture assay at concentration 10e-10 (M) in experiment D. In kind it is functional, Cricetulus griseus, Trachea. The method in brief:
as §1

The test system of assay [14] is Cricetinae gen. sp. As to the kind of experiment: Percent activity in the Hamster tracheal organ culture assay at concentration 10e-11 (M) in experiment A. In kind it is functional, Cricetulus griseus, Trachea. The method in brief: as §1
For assay [15], the system named is Cricetinae gen. sp. Put plainly: Percent activity in the Hamster tracheal organ culture assay at concentration 10e-11 (M) in experiment B. It is filed as functional, Cricetulus griseus, Trachea. The gist of the method:
as §1

Assay [16] relates to Cricetinae gen. sp. Put plainly: Percent activity in the Hamster tracheal organ culture assay at concentration 10e-11 (M) in experiment C. It is filed as functional, Cricetulus griseus, Trachea. The gist of the method:
as §1

Assay [17] deals with Cricetinae gen. sp. As to the kind of experiment: Percent activity in the Hamster tracheal organ culture assay at concentration 10e-11 (M) in experiment D. It is filed as functional, Cricetulus griseus, Trachea. The method in brief: as §1
Assay [18] relates to Cricetinae gen. sp. As to the kind of experiment: Percent activity in the Hamster tracheal organ culture assay at concentration 10e-12 (M) in experiment A. In kind it is functional, Cricetulus griseus, Trachea. The method in brief: as §1
Assay [19] concerns Cricetinae gen. sp. Put plainly: Percent activity in the Hamster tracheal organ culture assay at concentration 10e-12 (M) in experiment B. It is filed as functional, Cricetulus griseus, Trachea. The method in brief:
as §1

In assay [20] the test system is Cricetinae gen. sp. As to the kind of experiment: Percent activity in the Hamster tracheal organ culture assay at concentration 10e-12 (M) in experiment C. In kind it is functional, Cricetulus griseus, Trachea. The method in brief: as §1
In assay [21] the test system is Cricetinae gen. sp. Put plainly: Percent activity in the Hamster tracheal organ culture assay at concentration 10e-12 (M) in experiment D. It is filed as functional, Cricetulus griseus, Trachea. The gist of the method: as §1
In assay [22] the test system is Cricetinae gen. sp. Put plainly: Dose for reversal of keratinization in epithelium of 50% of retinoid-deficient hamster tracheas in organ culture in experiment B. It is filed as functional, Cricetulus griseus. Particulars: Trachea, read-out: ED50 (the source's name). The gist of the method: as §1
Assay [23] relates to Cricetinae gen. sp. Put plainly: Percent activity in the Hamster tracheal organ culture assay at concentration 10e-10 (M).

As to `CCOC(=O)c1ccc(/C=C(\C)c2ccc3c(c2)C(C)(C)CC[S+]3[O-])cc1` (centres undefined), the Activity is recorded as 57.1% in the assay with Cricetinae gen. sp. [1], 11.1% in the assay with Cricetinae gen. sp. [2], 100% with Cricetinae gen. sp. [3] and 100% with Cricetinae gen. sp. [4]. Also, the EC50 with Cricetinae gen. sp. [5] came out at 0.1 nM.

With `CCOC(=O)c1ccc(/C=C(\C)c2ccc3c(c2)C(C)(C)CCS3)cc1`, the EC50 in the assay with Cricetinae gen. sp. [6] was 0.06 nM. For the same compound, the Activity was determined as 53.8% with Cricetinae gen. sp. [1], 28.6% in the assay on Cricetinae gen. sp. [2], 33.7% in the assay on Cricetinae gen. sp. [7] and 100% with Cricetinae gen. sp. [4].

With `CC1=C(/C=C/C(C)=C/C=C/C(C)=C/C(=O)O)C(C)(C)CCC1` [TRETINOIN], the EC50 in the assay on Cricetinae gen. sp. [8] turned out to be 0.01 nM; in the assay on Cricetinae gen. sp. [9] it was 0.02 nM; in the assay on Cricetinae gen. sp. [10] it was 0.1 nM; in the assay with Cricetinae gen. sp. [22], 0.009 nM. Also, the Activity in the assay on Cricetinae gen. sp. [11] is given as 100%; with Cricetinae gen. sp. [12], 83.3%; in the assay on Cricetinae gen. sp. [13], 83.7%; in the assay on Cricetinae gen. sp. [14] it was 41.7%; in the assay with Cricetinae gen. sp. [15], 53.8%; in the assay on Cricetinae gen. sp. [16], 50%. Besides, the Activity in the assay with Cricetinae gen. sp. [17] is recorded as 50%; in the assay on Cricetinae gen. sp. [18], 23.1%; in the assay on Cricetinae gen. sp. [19] it was 23.1%; with Cricetinae gen. sp. [20], 16.7%; with Cricetinae gen. sp. [21] it was 33.3%; with Cricetinae gen. sp. [23], 76.9%.

`C/C(=C\c1ccc(C(=O)O)cc1)c1ccc2c(c1)C(C)(C)CCO2`: the EC50 with Cricetinae gen. sp. [6] came out at 0.6 nM. For the same compound, the figures for the Activity with Cricetinae gen. sp. [1], in the assay with Cricetinae gen. sp. [3] and in the assay on Cricetinae gen. sp. [4] were 18.6%, 71.4% and 71.4%, respectively.

Consider `CCOC(=O)c1ccc(/C=C(\C)c2ccc3c(c2)C(C)(C)CCO3)cc1`, for which, in the assay on Cricetinae gen. sp. [6], the EC50 is 0.1 nM. Besides, the values for the Activity in the assay on Cricetinae gen. sp. [1], in the assay on Cricetinae gen. sp. [2] and with Cricetinae gen. sp. [4] were 50%, 28.2% and 100%, respectively.

The record behind these values is ChEMBL document CHEMBL1123088, “Synthesis and characterization of selected heteroarotinoids. Pharmacological activity as assessed in vitamin A deficient hamster tracheal organ cultures. Single-crystal X-ray diffraction analysis of 4,4-dimethylthiochroman-6-yl methyl ketone 1,1-dioxide and ethyl …” (1985).
